Legend:
Settings in all cases: in vivo
Rattus norvegicus [1] = assay: Biodistribution in male Sprague-Dawley rat bone marrow at 5 mg/kg, po administered as single dose measured after 0.5 hrs; assay type: ADME, organism-based; parameters: dose 5 mg/kg, dosed compound name [14C]-apixaban, route oral
Procedure, shortened: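 Fasted male rats, 225-252 g, received [14C]apixaban by single oral gavage at 100 μCi/kg in 0.5% Tween 80/Labrafil. One rat was killed per time point and the carcass frozen. Tissue radioactivity was quantified by QWBA (40 µm sagittal sections, phosphor plate, [14C]glucose calibration) as µg eq apixaban/g, with LLOQ 0.037 μg eq/g.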

Rattus norvegicus [2] = assay: Biodistribution in male Sprague-Dawley rat kidney cortex at 5 mg/kg, po administered as single dose measured after 24 hrs; assay type: ADME, organism-based; parameters: dose 5 mg/kg, dosed compound name [14C]-apixaban, route oral
Rattus norvegicus [3] = assay: Biodistribution in female Sprague-Dawley rat bone marrow at 5 mg/kg, po administered as single dose measured after 24 hrs; assay type: ADME, organism-based; parameters: dose 5 mg/kg, dosed compound name [14C]-apixaban, route oral
Procedure, shortened: (§1)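 Quantitative whole-body autoradiography was run after a single 5 mg/kg (100 μCi/kg) oral gavage to fasted female or pregnant SD rats, one rat per time point. Carcasses were frozen in hexane/dry ice, and 40 µm sagittal sections were dried at −20°C for at least 48 h. Sections were exposed to a phosphor plate alongside [14C]glucose standards (0.001–6.5 µCi/g). Results are µg eq/g, with LLOQ 0.037 µg eq/g.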

Rattus norvegicus [4] = assay: Biodistribution in female Sprague-Dawley rat salivary gland at 5 mg/kg, po administered as single dose measured after 8 hrs; assay type: ADME, organism-based; parameters: dose 5 mg/kg, dosed compound name [14C]-apixaban, route oral
Procedure, shortened: (§2)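 [14C]apixaban (20 μCi/mL in dosing solution) in 0.5% Tween 80 in Labrafil given by oral gavage to fasted female rats, 206-213 g, at 100 μCi/kg. One rat per time point was euthanized and snap-frozen. Sagittal 40 µm whole-body sections were read by QWBA phosphor imaging against [14C]glucose standards. Results are in µg eq apixaban/g, with LLOQ 0.037 μg eq/g.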

Liver [5] = assay: Biodistribution in female Sprague-Dawley rat liver at 5 mg/kg, po administered as single dose measured after 8 hrs; assay type: ADME, organism-based; parameters: dose 5 mg/kg, dosed compound name [14C]-apixaban, route oral
Procedure, shortened: (§3)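 [¹⁴C]Apixaban given by oral gavage at 5 mg/kg (100 μCi/kg) in 0.5% Tween 80 in Labrafil (1.0 mg/mL dosing solution) to rats fasted overnight through 4 h post-dose. One rat per time point; carcass frozen in hexane/dry ice. Quantitative whole-body autoradiography used 40 µm sagittal sections and a phosphor imaging plate calibrated with [¹⁴C]glucose standards (0.001–6.5 μCi/g). Read-out in µg eq apixaban/g; LLOQ 0.037 μg eq/g.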

Rattus norvegicus [6] = assay: Biodistribution in female Sprague-Dawley rat brown fat at 5 mg/kg, po administered as single dose measured after 8 hrs; assay type: ADME, organism-based, Brown adipose tissue; parameters: dose 5 mg/kg, dosed compound name [14C]-apixaban, route oral; procedure, shortened: as §2
Adrenal gland = assay: Biodistribution in female Sprague-Dawley rat adrenal gland at 5 mg/kg, po administered as single dose measured after 1 hr; assay type: ADME, organism-based; parameters: dose 5 mg/kg, dosed compound name [14C]-apixaban, route oral; procedure, shortened: as §3
Brain [7] = assay: Biodistribution in male Sprague-Dawley rat brain at 5 mg/kg, po administered as single dose measured after 4 hrs; assay type: ADME, organism-based; parameters: dose 5 mg/kg, dosed compound name [14C]-apixaban, route oral
Rattus norvegicus [8] = assay: Biodistribution in pregnant Sprague-Dawley rat salivary gland at 5 mg/kg, po administered as single dose measured after 24 hrs; assay type: ADME, organism-based; parameters: dose 5 mg/kg, dosed compound name [14C]-apixaban, route oral
Procedure, shortened: (§4)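 Pregnant SD rats (270-319 g) were fasted overnight and given one oral gavage of 5 mg/kg (100 μCi/kg) in 0.5% Tween 80 in Labrafil. One rat was euthanized per time point (0.5, 1, 4, 8, 24, 48 h) and the carcass frozen. 40 µm sagittal sections were phosphor-imaged against [14C]glucose standards and results reported as µg eq/g; LLOQ 0.037 µg eq/g.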

Lung [9] = assay: Biodistribution in female Sprague-Dawley rat lung at 5 mg/kg, po administered as single dose measured after 0.5 hrs; assay type: ADME, organism-based; parameters: dose 5 mg/kg, dosed compound name [14C]-apixaban, route oral; procedure, shortened: as §3
Blood [10] = assay: AUC (0 to infinity) in female Sprague-Dawley rat blood at 5 mg/kg, po administered as single dose; assay type: ADME, organism-based; parameters: time infinity, dose 5 mg/kg, dosed compound name [14C]-apixaban, route oral
[11] = Drug level in lactating Sprague-Dawley rat milk at 5 mg/kg, po administered as single dose; assay type: ADME, organism-based; parameters: dose 5 mg/kg, dosed compound name [14C]-apixaban, route oral
Procedure, shortened: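 Lactating SD rats received a single oral gavage of 5 mg/kg (108 μCi/kg) in 0.5% Tween 80/Labrafil. Three rats were sampled per time point at 0.5-24 h. Oxytocin was given sc 15 min before milking under anesthesia. Milk, blood and plasma were counted in duplicate by liquid scintillation for 10 min and expressed as apixaban equivalents.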

Lung [12] = assay: Biodistribution in pregnant Sprague-Dawley rat lung at 5 mg/kg, po administered as single dose measured after 48 hrs; assay type: ADME, organism-based; parameters: dose 5 mg/kg, dosed compound name [14C]-apixaban, route oral; procedure, shortened: as §4
Harderian gland [13] = assay: Biodistribution in female Sprague-Dawley rat harderian gland at 5 mg/kg, po administered as single dose measured after 72 hrs; assay type: ADME, organism-based; parameters: dose 5 mg/kg, dosed compound name [14C]-apixaban, route oral; procedure, shortened: as §1
Lung [14] = assay: Biodistribution in female Sprague-Dawley rat lung at 5 mg/kg, po administered as single dose measured after 72 hrs; assay type: ADME, organism-based; parameters: dose 5 mg/kg, dosed compound name [14C]-apixaban, route oral; procedure, shortened: as §1
Rattus norvegicus [15] = assay: Biodistribution in female Sprague-Dawley rat salivary gland at 5 mg/kg, po administered as single dose measured after 72 hrs; assay type: ADME, organism-based; parameters: dose 5 mg/kg, dosed compound name [14C]-apixaban, route oral; procedure, shortened: as §1
Lung [16] = assay: Biodistribution in female Sprague-Dawley rat lung at 5 mg/kg, po administered as single dose measured after 4 hrs; assay type: ADME, organism-based; parameters: dose 5 mg/kg, dosed compound name [14C]-apixaban, route oral; procedure, shortened: as §3
Heart = assay: Biodistribution in female Sprague-Dawley rat heart at 5 mg/kg, po administered as single dose measured after 4 hrs; assay type: ADME, organism-based; parameters: dose 5 mg/kg, dosed compound name [14C]-apixaban, route oral; procedure, shortened: as §3
Lung [17] = assay: Biodistribution in female Sprague-Dawley rat lung at 5 mg/kg, po administered as single dose measured after 1 hr; assay type: ADME, organism-based; parameters: dose 5 mg/kg, dosed compound name [14C]-apixaban, route oral; procedure, shortened: as §3
Harderian gland [18] = assay: Biodistribution in pregnant Sprague-Dawley rat harderian gland at 5 mg/kg, po administered as single dose measured after 4 hrs; assay type: ADME, organism-based; parameters: dose 5 mg/kg, dosed compound name [14C]-apixaban, route oral
Liver [19] = assay: Biodistribution in pregnant Sprague-Dawley rat liver at 5 mg/kg, po administered as single dose measured after 4 hrs; assay type: ADME, organism-based; parameters: dose 5 mg/kg, dosed compound name [14C]-apixaban, route oral
Procedure, shortened: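 Fasted pregnant SD rats (n=6, 270-319 g) each received one oral gavage dose of [14C]apixaban, 5 mg/kg (100 μCi/kg), in 0.5% Tween 80/Labrafil. One rat was killed at each of 0.5, 1, 4, 8, 24 and 48 h. Carcasses were frozen in hexane/dry ice, cut into 40 µm sagittal sections, exposed to phosphor plates and quantified against [14C]glucose standards as µg eq/g. LLOQ was 0.037 µg eq/g.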

Rattus norvegicus [20] = assay: Biodistribution in female Sprague-Dawley rat brown fat at 5 mg/kg, po administered as single dose measured after 1 hr; assay type: ADME, organism-based, Brown adipose tissue; parameters: dose 5 mg/kg, dosed compound name [14C]-apixaban, route oral; procedure, shortened: as §2
Blood [21] = assay: AUC (0 to t) in lactating Sprague-Dawley rat blood at 5 mg/kg, po administered as single dose; assay type: ADME, organism-based; parameters: dose 5 mg/kg, dosed compound name [14C]-apixaban, route oral
Spleen = assay: Biodistribution in female Sprague-Dawley rat spleen at 5 mg/kg, po administered as single dose measured after 72 hrs; assay type: ADME, organism-based; parameters: dose 5 mg/kg, dosed compound name [14C]-apixaban, route oral; procedure, shortened: as §1
Rattus norvegicus [22] = assay: Biodistribution in pregnant Sprague-Dawley rat placenta at 5 mg/kg, po administered as single dose measured after 0.5 hrs; assay type: ADME, organism-based; parameters: dose 5 mg/kg, dosed compound name [14C]-apixaban, route oral
Rattus norvegicus [23] = assay: Biodistribution in pregnant Sprague-Dawley rat bone marrow at 5 mg/kg, po administered as single dose measured after 1 hr; assay type: ADME, organism-based; parameters: dose 5 mg/kg, dosed compound name [14C]-apixaban, route oral
Brain [24] = assay: Biodistribution in pregnant Sprague-Dawley rat brain at 5 mg/kg, po administered as single dose measured after 1 hr; assay type: ADME, organism-based; parameters: dose 5 mg/kg, dosed compound name [14C]-apixaban, route oral
Rattus norvegicus [25] = assay: Biodistribution in fetal kidney of pregnant Sprague-Dawley rat at 5 mg/kg, po administered as single dose measured after 1 hr; assay type: ADME, organism-based; parameters: dose 5 mg/kg, dosed compound name [14C]-apixaban, route oral
Procedure, shortened: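 Pregnant rats, 270-319 g and fasted overnight, received [14C]apixaban by oral gavage at 100 μCi/kg in 0.5% Tween 80/Labrafil. One dam per time point was euthanized and frozen in hexane/dry ice. Fetal tissue radioactivity was measured by QWBA on 40 µm sagittal sections calibrated with [14C]glucose standards. Values are in µg eq/g, with LLOQ 0.037 μg eq/g.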

Radiolabel recovery (Rattus norvegicus [1]): 0.26 ugequiv/g
Radiolabel recovery (Rattus norvegicus [2]): < 0.037 ugequiv/g
Radiolabel recovery (Rattus norvegicus [3]): Not detected assumed BLQ
Radiolabel recovery (Rattus norvegicus [4]): 0.13 ugequiv/g
Radiolabel recovery (Liver [5]): 1.12 ugequiv/g
Radiolabel recovery (Rattus norvegicus [6]): 0.17 ugequiv/g
Radiolabel recovery (Adrenal gland): 1.1 ugequiv/g
Radiolabel recovery (Brain [7]): < 0.037 ugequiv/g
Radiolabel recovery (Rattus norvegicus [8]): Not detected assumed BLQ
Radiolabel recovery (Lung [9]): 0.43 ugequiv/g
AUC (Blood [10]): 3780 ngequiv.hr/g
Radiolabel recovery [11]: > 96%
Radiolabel recovery (Lung [12]): Not detected assumed BLQ
Radiolabel recovery (Harderian gland [13]): Not detected assumed BLQ
Radiolabel recovery (Rattus norvegicus [15]): Not detected assumed BLQ
Radiolabel recovery (Lung [16]): 0.51 ugequiv/g
Radiolabel recovery (Heart): 0.51 ugequiv/g
Radiolabel recovery (Lung [17]): 0.883 ugequiv/g
Radiolabel recovery (Harderian gland [18]): 1.1 ugequiv/g
Radiolabel recovery (Liver [19]): 6.13 ugequiv/g
Radiolabel recovery (Rattus norvegicus [20]): 0.77 ugequiv/g
AUCt (Blood [21]): 1940 ngequiv.hr/g
Radiolabel recovery (Spleen): Not detected assumed BLQ
Radiolabel recovery (Rattus norvegicus [22]): 1.02 ugequiv/g
Radiolabel recovery (Rattus norvegicus [23]): 0.33 ugequiv/g
Radiolabel recovery (Brain [24]): 0.06 ugequiv/g
Radiolabel recovery (Rattus norvegicus [25]): 0.2 ugequiv/g
Structure (SMILES): COc1ccc(-n2nc(C(N)=O)c3c2C(=O)N(c2ccc(N4CCCC[14C]4=O)cc2)CC3)cc1
Radiolabel recovery (Lung [14]): Not sampled as not visualised in autoradiograph

Reference: ChEMBL document CHEMBL3525963, “Tissue distribution and elimination of [14C]apixaban in rats” (Drug Metab Dispos, 2011)
